Experimental data taken from the M2OR odorant receptor database.

Tests used:
Details in all cases: stereoisomer not certain
[1] = molecular target: T1, UniProt Q8VF24
T1 sequence (whole entry): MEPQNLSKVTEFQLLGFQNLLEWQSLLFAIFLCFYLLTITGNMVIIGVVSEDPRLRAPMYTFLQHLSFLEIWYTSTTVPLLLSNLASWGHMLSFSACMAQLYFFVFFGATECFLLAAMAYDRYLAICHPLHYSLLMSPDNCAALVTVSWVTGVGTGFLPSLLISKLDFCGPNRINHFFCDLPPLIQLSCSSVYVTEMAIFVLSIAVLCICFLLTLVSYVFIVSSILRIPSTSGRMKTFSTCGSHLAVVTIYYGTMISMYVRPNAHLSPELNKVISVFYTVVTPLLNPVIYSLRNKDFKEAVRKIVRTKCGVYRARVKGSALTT
Outline: (§1)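 Assay methods differ from source to source, frequently being transient luciferase assays in mammalian cell lines. For each receptor–molecule pair, the label responsive (active) applies when the original authors judged the measured signal statistically different from baseline, and non-responsive (inactive) applies otherwise.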

[2] = molecular target: T2, UniProt Q8VF43
T2 sequence (whole entry): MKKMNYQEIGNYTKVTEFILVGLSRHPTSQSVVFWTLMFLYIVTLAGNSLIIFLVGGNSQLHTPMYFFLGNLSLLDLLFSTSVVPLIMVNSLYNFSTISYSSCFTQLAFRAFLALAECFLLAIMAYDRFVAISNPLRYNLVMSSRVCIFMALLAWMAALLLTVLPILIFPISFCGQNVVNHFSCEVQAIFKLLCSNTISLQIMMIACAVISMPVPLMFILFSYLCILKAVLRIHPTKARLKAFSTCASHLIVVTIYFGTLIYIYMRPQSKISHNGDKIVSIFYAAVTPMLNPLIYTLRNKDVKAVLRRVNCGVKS
Outline: as §1

[3] = molecular target: T3, UniProt Q8VF44
T3 sequence (whole entry): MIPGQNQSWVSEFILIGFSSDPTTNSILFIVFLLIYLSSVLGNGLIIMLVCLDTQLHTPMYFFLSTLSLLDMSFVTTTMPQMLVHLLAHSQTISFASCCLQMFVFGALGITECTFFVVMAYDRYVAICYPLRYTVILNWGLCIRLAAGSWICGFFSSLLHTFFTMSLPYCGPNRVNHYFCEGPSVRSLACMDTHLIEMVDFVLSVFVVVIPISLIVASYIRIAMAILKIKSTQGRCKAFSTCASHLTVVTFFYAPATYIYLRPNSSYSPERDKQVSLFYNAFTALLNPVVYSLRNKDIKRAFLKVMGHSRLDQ
Outline: as §1

[4] = molecular target: T4, UniProt Q8VF52
T4 sequence (whole entry): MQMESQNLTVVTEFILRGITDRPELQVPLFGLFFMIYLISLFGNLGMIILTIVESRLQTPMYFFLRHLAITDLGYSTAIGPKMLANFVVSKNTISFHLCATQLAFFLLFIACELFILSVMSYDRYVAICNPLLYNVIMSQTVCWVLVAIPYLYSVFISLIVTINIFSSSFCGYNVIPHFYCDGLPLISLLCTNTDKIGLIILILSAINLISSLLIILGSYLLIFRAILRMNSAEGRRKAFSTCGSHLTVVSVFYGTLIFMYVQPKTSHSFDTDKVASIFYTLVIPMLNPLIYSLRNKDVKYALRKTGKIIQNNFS
Outline: as §1

[5] = molecular target: T5, UniProt Q8VFG6
T5 sequence (whole entry): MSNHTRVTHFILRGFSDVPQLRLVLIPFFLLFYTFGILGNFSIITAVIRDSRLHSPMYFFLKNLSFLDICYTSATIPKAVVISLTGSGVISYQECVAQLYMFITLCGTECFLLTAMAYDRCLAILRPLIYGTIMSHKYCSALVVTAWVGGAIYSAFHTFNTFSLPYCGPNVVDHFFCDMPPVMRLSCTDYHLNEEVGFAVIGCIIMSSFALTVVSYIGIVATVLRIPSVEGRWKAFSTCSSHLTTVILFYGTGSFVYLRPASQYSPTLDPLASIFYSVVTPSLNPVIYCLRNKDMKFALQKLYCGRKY
Outline: as §1

[6] = molecular target: T6, UniProt Q8VFM8
T6 sequence (whole entry): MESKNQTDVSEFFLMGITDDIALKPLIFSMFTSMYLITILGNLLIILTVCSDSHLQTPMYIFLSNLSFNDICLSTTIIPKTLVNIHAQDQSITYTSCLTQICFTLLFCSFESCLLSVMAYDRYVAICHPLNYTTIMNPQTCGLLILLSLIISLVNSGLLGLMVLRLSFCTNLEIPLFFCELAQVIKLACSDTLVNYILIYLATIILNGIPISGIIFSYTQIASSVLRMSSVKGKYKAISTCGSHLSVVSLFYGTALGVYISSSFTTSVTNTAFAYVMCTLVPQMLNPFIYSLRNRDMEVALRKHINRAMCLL
Outline: as §1

[7] = molecular target: T7, UniProt Q8VFP5
T7 sequence (whole entry): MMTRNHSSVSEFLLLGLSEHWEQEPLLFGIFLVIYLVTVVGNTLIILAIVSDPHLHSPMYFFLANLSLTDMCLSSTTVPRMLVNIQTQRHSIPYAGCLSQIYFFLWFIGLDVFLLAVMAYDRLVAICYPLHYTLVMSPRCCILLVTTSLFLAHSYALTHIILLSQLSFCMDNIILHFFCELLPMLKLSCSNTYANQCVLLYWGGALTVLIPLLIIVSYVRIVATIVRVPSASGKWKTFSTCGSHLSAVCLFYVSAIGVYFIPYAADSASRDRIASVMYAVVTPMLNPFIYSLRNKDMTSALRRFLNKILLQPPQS
Outline: as §1

[8] = molecular target: T8, UniProt Q8VFZ6
T8 sequence (whole entry): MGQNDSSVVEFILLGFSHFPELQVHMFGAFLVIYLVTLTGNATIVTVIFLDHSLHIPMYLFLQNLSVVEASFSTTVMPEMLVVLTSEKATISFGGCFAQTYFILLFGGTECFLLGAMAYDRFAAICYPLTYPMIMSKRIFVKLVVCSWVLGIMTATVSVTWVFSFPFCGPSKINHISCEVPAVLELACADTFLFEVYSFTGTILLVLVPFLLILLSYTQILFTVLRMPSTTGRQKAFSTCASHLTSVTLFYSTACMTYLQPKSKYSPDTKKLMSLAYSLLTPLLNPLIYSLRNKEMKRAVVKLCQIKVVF
Outline: as §1

[9] = molecular target: T9, UniProt Q8VG01
T9 sequence (whole entry): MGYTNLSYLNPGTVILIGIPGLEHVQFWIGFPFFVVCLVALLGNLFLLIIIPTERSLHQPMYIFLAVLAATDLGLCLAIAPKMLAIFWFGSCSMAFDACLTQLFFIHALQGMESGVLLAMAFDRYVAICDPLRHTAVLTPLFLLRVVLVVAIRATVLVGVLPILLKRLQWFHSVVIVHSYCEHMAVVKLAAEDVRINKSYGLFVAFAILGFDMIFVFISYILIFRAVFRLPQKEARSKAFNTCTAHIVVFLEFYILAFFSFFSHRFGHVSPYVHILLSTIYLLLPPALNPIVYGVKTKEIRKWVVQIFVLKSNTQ
Outline: as §1

[10] = molecular target: T10, UniProt Q8VG22
T10 sequence (whole entry): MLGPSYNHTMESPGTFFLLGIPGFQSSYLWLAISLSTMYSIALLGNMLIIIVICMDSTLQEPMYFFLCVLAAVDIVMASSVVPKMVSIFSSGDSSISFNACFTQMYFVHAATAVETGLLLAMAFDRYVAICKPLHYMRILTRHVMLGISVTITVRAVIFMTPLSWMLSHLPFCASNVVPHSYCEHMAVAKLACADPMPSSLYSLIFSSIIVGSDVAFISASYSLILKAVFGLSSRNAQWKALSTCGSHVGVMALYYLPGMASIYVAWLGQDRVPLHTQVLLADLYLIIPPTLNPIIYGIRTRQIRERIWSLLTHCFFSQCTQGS
Outline: as §1

[11] = molecular target: UniProt Q8VF06
Outline: as §1

[12] = molecular target: UniProt Q8VG26
Outline: as §1

[13] = molecular target: UniProt Q8VF73
Outline: as §1

[14] = molecular target: UniProt Q8VFB8
Outline: as §1

[15] = molecular target: UniProt Q8VFQ6
Outline: as §1

Sequence of UniProt Q8VG26 (Q8VG26 as listed by the source): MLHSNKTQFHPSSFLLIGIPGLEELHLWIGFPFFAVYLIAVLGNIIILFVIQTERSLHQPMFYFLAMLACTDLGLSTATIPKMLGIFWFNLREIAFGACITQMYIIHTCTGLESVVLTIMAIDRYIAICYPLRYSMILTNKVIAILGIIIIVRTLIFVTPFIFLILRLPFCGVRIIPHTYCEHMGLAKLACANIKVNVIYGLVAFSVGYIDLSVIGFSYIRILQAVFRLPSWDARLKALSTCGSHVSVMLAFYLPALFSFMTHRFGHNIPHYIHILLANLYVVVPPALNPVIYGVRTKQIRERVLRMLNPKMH
Sequence of UniProt Q8VF06 (Q8VF06 as listed by the source): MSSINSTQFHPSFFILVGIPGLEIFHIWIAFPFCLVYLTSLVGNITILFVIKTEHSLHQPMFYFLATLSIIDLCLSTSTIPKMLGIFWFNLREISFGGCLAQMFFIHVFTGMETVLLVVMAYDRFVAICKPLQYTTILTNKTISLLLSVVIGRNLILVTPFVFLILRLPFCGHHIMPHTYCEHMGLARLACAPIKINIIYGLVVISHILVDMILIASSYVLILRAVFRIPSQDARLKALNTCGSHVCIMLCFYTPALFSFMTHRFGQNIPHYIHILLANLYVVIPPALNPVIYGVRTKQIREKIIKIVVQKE
Sequence of UniProt Q8VFB8 (Q8VFB8 as listed by the source): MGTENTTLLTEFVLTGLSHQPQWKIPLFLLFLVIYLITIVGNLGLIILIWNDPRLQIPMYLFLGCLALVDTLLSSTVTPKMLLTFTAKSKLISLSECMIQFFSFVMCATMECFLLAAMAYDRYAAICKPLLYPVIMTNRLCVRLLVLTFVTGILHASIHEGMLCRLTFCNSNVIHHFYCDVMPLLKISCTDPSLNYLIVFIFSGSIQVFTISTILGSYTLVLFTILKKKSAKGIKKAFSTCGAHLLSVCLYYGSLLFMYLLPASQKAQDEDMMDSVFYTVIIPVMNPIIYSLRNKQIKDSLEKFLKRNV
Sequence of UniProt Q8VF73 (Q8VF73 as listed by the source): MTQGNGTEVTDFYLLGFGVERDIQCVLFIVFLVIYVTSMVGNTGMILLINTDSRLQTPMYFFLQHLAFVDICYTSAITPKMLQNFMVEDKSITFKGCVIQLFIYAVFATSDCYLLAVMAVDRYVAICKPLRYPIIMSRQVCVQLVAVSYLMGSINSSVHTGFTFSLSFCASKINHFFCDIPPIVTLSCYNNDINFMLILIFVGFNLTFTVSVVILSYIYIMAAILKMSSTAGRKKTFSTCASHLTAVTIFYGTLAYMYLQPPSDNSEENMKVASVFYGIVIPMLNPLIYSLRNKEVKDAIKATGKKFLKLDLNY
Sequence of UniProt Q8VFQ6 (Q8VFQ6 as listed by the source): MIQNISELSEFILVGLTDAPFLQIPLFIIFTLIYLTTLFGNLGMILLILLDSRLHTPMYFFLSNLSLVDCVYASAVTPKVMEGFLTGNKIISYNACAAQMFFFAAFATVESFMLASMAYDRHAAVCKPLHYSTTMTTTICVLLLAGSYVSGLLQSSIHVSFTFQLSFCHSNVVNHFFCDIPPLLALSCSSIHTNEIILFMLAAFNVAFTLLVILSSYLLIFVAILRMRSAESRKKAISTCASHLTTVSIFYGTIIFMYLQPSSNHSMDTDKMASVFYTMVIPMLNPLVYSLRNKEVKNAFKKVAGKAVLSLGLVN

Row | Structure (SMILES) | odorant receptor agonist call [1] | odorant receptor agonist call [2] | odorant receptor agonist call [3] | odorant receptor agonist call [4] | odorant receptor agonist call [5] | odorant receptor agonist call [6] | odorant receptor agonist call [7] | odorant receptor agonist call [8] | odorant receptor agonist call [9] | odorant receptor agonist call [10] | odorant receptor agonist call [11] | odorant receptor agonist call [12] | odorant receptor agonist call [13] | odorant receptor agonist call [14] | odorant receptor agonist call [15]
1 | CCCCCCC(C)=O | inactive | inactive | inactive | inactive | inactive | inactive | inactive | inactive | inactive | inactive | – | – | – | – | –
2 | CC(=O)OCC=C(C)C | inactive | inactive | inactive | inactive | inactive | inactive | inactive | inactive | inactive | inactive | – | – | – | – | –
3 | CCCCCCCO | inactive | inactive | inactive | inactive | inactive | inactive | inactive | inactive | inactive | active | inactive | inactive | – | – | –
4 | c1ccccc1 | inactive | inactive | inactive | inactive | inactive | inactive | inactive | inactive | inactive | inactive | – | – | – | – | –
5 | CCCC(C)=O | inactive | – | inactive | inactive | inactive | – | – | inactive | inactive | inactive | inactive | inactive | – | – | –
6 | CCCCOC=O | inactive | inactive | inactive | inactive | inactive | inactive | inactive | inactive | inactive | inactive | – | – | – | – | –
7 | CCCCCCCCCCC(=O)O | – | – | – | – | – | – | – | – | – | – | inactive | – | – | – | –
8 | CCCCC(=O)CC | inactive | inactive | inactive | inactive | inactive | inactive | inactive | inactive | inactive | inactive | – | – | – | – | –
9 | CCCCCCCCCS | inactive | inactive | inactive | inactive | inactive | inactive | inactive | active | inactive | inactive | – | – | – | – | –
10 | CCCCCCCCCCCC(=O)O | – | – | – | – | – | – | – | – | – | – | inactive | – | – | – | –
11 | CCCCCCCCC(=O)O | inactive | inactive | inactive | inactive | inactive | inactive | inactive | inactive | inactive | inactive | active | inactive | – | – | –
12 | CCCCC=O | – | inactive | – | inactive | – | inactive | inactive | – | inactive | – | inactive | inactive | – | – | –
13 | CCCCCCO | inactive | inactive | inactive | inactive | inactive | inactive | inactive | inactive | inactive | active | inactive | inactive | – | – | –
14 | O=C(O)CCCCCBr | – | inactive | – | inactive | – | inactive | inactive | – | active | – | inactive | – | – | – | –
15 | CCOC(=O)C(C)C | inactive | inactive | inactive | inactive | inactive | inactive | inactive | inactive | inactive | inactive | – | – | – | – | –
16 | C=C(C)C1CCC(C)C(=O)C1 (centres undefined) | inactive | inactive | inactive | active | inactive | inactive | inactive | inactive | inactive | active | – | – | – | – | –
17 | CCCCCCCC(=O)[O-].[H+] | inactive | – | inactive | inactive | inactive | – | – | inactive | active | inactive | active | inactive | – | – | –
18 | O=C1CCOc2ccccc21 | inactive | inactive | inactive | active | active | inactive | inactive | inactive | inactive | active | – | – | active | active | inactive
19 | CCCC(=O)C(C)=O | inactive | inactive | inactive | inactive | inactive | inactive | inactive | inactive | inactive | active | – | – | – | – | –
20 | O=C([O-])CCCCCCCC(=O)[O-].[H+].[H+] | – | inactive | – | inactive | – | inactive | inactive | – | inactive | – | inactive | inactive | – | – | –
